Calls of active or inactive are those of the source. The rule behind the calls is not given here.
What was measured:
PC-3 = assay: Selectivity index, ratio of IC50 for HAF to IC50 for human PC3 cells
Summary of the method: (§1)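 SRB viability assay. Cells are seeded for 24 h, then exposed for 96 h to a concentration series from 20 mM DMSO stocks, with a DMSO control. Cells are fixed in 50% TCA (2 h, 4 °C), stained with 0.4% SRB for 10 min and washed with 1% acetic acid. Bound dye is dissolved in 10 mM Tris base and read at 515 nm. IC50 is averaged from at least 3 independent experiments. SI is IC50 in HAF divided by IC50 in the cancer line.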

MCF7 [1] = assay: Cytotoxicity against human MCF7 cells assessed as growth inhibition after 96 hrs by SRB assay; format: functional, cell-based; details: MCF7, 96 h; summary of the method: as §1
MCF7 [2] = assay: Selectivity index, ratio of IC50 for HAF to IC50 for human MCF7 cells; summary of the method: as §1
[3] = Selectivity index, ratio of IC50 for HAF to IC50 for human MDA-MB-231 cells; summary of the method: as §1
NCI/ADR-RES [4] = assay: Selectivity index, ratio of IC50 for HAF to IC50 for human MCF7/ADR cells; summary of the method: as §1
DU-145 [5] = assay: Cytotoxicity against human DU145 cells assessed as growth inhibition after 96 hrs by SRB assay; format: functional, cell-based; details: DU-145, 96 h; summary of the method: as §1
4T1 [6] = assay: Selectivity index, ratio of IC50 for HAF to IC50 for mouse 4T1 cells; summary of the method: as §1
[7] = Cytotoxicity against human HCT116 cells assessed as growth inhibition after 96 hrs by SRB assay; format: functional, cell-based; details: HCT-116, 96 h; summary of the method: as §1
HT-29 [8] = assay: Cytotoxicity against human HT-29 cells assessed as growth inhibition after 96 hrs by SRB assay; format: functional, cell-based; details: HT-29, 96 h; summary of the method: as §1
NCI/ADR-RES [9] = assay: Induction of apoptosis in human MCF7/ADR cells assessed as early apoptotic cells at 20 uM after 24 hrs by annexin V-FITC/propidium iodide staining-based flow cytometric analysis (reference value: 0.67%); format: functional
DU-145 [10] = assay: Selectivity index, ratio of IC50 for HAF to IC50 for human DU145 cells; summary of the method: as §1
MDA-MB-231 [11] = assay: Induction of apoptosis in human MDA-MB-231 cells assessed as early apoptotic cells at 5 uM after 24 hrs by annexin V-FITC/propidium iodide staining-based flow cytometric analysis (reference value: 0.59%); format: functional
HT-29 [12] = assay: Selectivity index, ratio of IC50 for HAF to IC50 for human HT-29 cells; summary of the method: as §1
MDA-MB-231 [13] = assay: Cytotoxicity against human MDA-MB-231 cells assessed as growth inhibition after 96 hrs by SRB assay; format: functional, cell-based; details: MDA-MB-231, 96 h; summary of the method: as §1
T47D [14] = assay: Selectivity index, ratio of IC50 for HAF to IC50 for human T47D cells; summary of the method: as §1
HCT-116 = assay: Selectivity index, ratio of IC50 for HAF to IC50 for human HCT116 cells; summary of the method: as §1
MCF7 [15] = assay: Induction of apoptosis in human MCF7 cells assessed as late apoptotic cells at 20 uM after 24 hrs by annexin V-FITC/propidium iodide staining-based flow cytometric analysis (reference value: 0.84%); format: functional
MDA-MB-231 [16] = assay: Antimetastatic activity against human MDA-MB-231 cells at 2.5 to 10 uM after 12 hrs by transwell assay; format: functional, cell-based
T47D [17] = assay: Cytotoxicity against human T47D cells assessed as growth inhibition after 96 hrs by SRB assay; format: functional, cell-based; summary of the method: as §1
[18] = Cytotoxicity against human MCF7/ADR cells assessed as growth inhibition after 96 hrs by SRB assay; format: functional, cell-based; details: NCI/ADR-RES; summary of the method: as §1
[19] = Cytotoxicity against HAF assessed as growth inhibition after 96 hrs by SRB assay; details: Homo sapiens; summary of the method: as §1
NCI/ADR-RES [20] = assay: Induction of apoptosis in human MCF7/ADR cells assessed as late apoptotic cells at 20 uM after 24 hrs by annexin V-FITC/propidium iodide staining-based flow cytometric analysis (reference value: 1.48%); format: functional
MCF7 [21] = assay: Induction of apoptosis in human MCF7 cells assessed as early apoptotic cells at 20 uM after 24 hrs by annexin V-FITC/propidium iodide staining-based flow cytometric analysis (reference value: 0.74%); format: functional
[22] = Cytotoxicity against human PC3 cells assessed as growth inhibition after 96 hrs by SRB assay; format: functional, cell-based; details: PC-3, 96 h; summary of the method: as §1
MDA-MB-231 [23] = assay: Induction of apoptosis in human MDA-MB-231 cells assessed as late apoptotic cells at 5 uM after 24 hrs by annexin V-FITC/propidium iodide staining-based flow cytometric analysis (reference value: 2.4%); format: functional
4T1 [24] = assay: Cytotoxicity against mouse 4T1 cells assessed as growth inhibition after 96 hrs by SRB assay; format: functional, cell-based; details: 4T1, 96 h; summary of the method: as §1
MCF7 [25] = assay: Induction of apoptosis in human MCF7 cells assessed as early apoptotic cells at 1 uM after 24 hrs by annexin V-FITC/propidium iodide staining-based flow cytometric analysis (reference value: 0.74%); format: functional
NCI/ADR-RES [26] = assay: Induction of apoptosis in human MCF7/ADR cells assessed as late apoptotic cells at 1 uM after 24 hrs by annexin V-FITC/propidium iodide staining-based flow cytometric analysis (reference value: 1.48%); format: functional
MCF7 [27] = assay: Induction of apoptosis in human MCF7 cells assessed as late apoptotic cells at 1 uM after 24 hrs by annexin V-FITC/propidium iodide staining-based flow cytometric analysis (reference value: 0.84%); format: functional
NCI/ADR-RES [28] = assay: Induction of apoptosis in human MCF7/ADR cells assessed as early apoptotic cells at 1 uM after 24 hrs by annexin V-FITC/propidium iodide staining-based flow cytometric analysis (reference value: 0.67%); format: functional
MDA-MB-231 [29] = assay: Induction of apoptosis in human MDA-MB-231 cells assessed as early apoptotic cells at 80 uM after 24 hrs by annexin V-FITC/propidium iodide staining-based flow cytometric analysis (reference value: 0.59%)
MDA-MB-231 [30] = assay: Antimetastatic activity against human MDA-MB-231 cells at 10 to 50 uM after 12 hrs by transwell assay relative to control; format: functional, cell-based
Summary of the method: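 Transwell migration: 8 × 10^4 MDA-MB-231 cells in serum-free medium in the upper chamber, with 10% FBS medium below. Compound added to both chambers, then 12 h migration. Non-migrated cells swabbed off. Migrated cells fixed in 4% paraformaldehyde for 30 min, stained with 0.1% crystal violet for 5 min, and counted in 5 random fields. Inhibition normalized to untreated control migration.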

MCF7 [31] = assay: Induction of apoptosis in human MCF7 cells assessed as early apoptotic cells at 80 uM after 24 hrs by annexin V-FITC/propidium iodide staining-based flow cytometric analysis (reference value: 0.74%); format: functional
MDA-MB-231 [32] = assay: Induction of apoptosis in human MDA-MB-231 cells assessed as late apoptotic cells at 80 uM after 24 hrs by annexin V-FITC/propidium iodide staining-based flow cytometric analysis (reference value: 2.4%)
NCI/ADR-RES [33] = assay: Induction of apoptosis in human MCF7/ADR cells assessed as late apoptotic cells at 80 uM after 24 hrs by annexin V-FITC/propidium iodide staining-based flow cytometric analysis (reference value: 1.48%); format: functional
NCI/ADR-RES [34] = assay: Induction of apoptosis in human MCF7/ADR cells assessed as early apoptotic cells at 80 uM after 24 hrs by annexin V-FITC/propidium iodide staining-based flow cytometric analysis (reference value: 0.67%); format: functional
MCF7 [35] = assay: Induction of apoptosis in human MCF7 cells assessed as late apoptotic cells at 80 uM after 24 hrs by annexin V-FITC/propidium iodide staining-based flow cytometric analysis (reference value: 0.84%); format: functional

| SMILES | Ratio IC50 (PC-3) | IC50 (MCF7 [1]) [µM] | Ratio IC50 (MCF7 [2]) | Ratio IC50 [3] | Ratio IC50 (NCI/ADR-RES [4]) | IC50 (DU-145 [5]) [µM] | Ratio IC50 (4T1 [6]) | IC50 [7] [µM] | IC50 (HT-29 [8]) [µM] | Ratio IC50 (DU-145 [10]) | Ratio IC50 (HT-29 [12]) | IC50 (MDA-MB-231 [13]) [µM] | Ratio IC50 (T47D [14]) | Ratio IC50 (HCT-116) | IC50 (T47D [17]) [µM] | IC50 [18] [µM] | IC50 [19] [µM] | IC50 [22] [µM] | IC50 (4T1 [24]) [µM] | further results |
| --- | --- | --- | --- | --- | --- | --- | --- | --- | --- | --- | --- | --- | --- | --- | --- | --- | --- | --- | --- | --- |
| C=C(C)[C@@H]1CC[C@]2(C(=O)O)CC[C@]3(C)[C@H](CC[C@@H]4[C@@]5(C)CC[C@H](NC(=O)C6CCNCC6)C(C)(C)[C@@H]5CC[C@]43C)[C@@H]12 | 4 | 0.54 | 8.2 | 4.4 | 13.5 | 2.45 | 2.5 | 1.11 | 0.97 | 1.8 | 4.6 | 1.01 | 3.2 | 4 | 1.4 | 0.33 | 4.45 | 1.11 | 1.77 | Activity (NCI/ADR-RES [9]): 12.81%; Activity (MDA-MB-231 [11]): 5.56%; Activity (MCF7 [15]): 4.15%; Activity (MDA-MB-231 [16]): Active; Activity (NCI/ADR-RES [20]): 6.35%; Activity (MCF7 [21]): 16.17%; Activity (MDA-MB-231 [23]): 25.87% |
| CC(=O)O[C@@]12CO[C@@H]1C[C@H](O)[C@@]1(C)C(=O)[C@H](O)C3=C(C)[C@@H](OC(=O)[C@H](O)[C@@H](NC(=O)OC(C)(C)C)c4ccccc4)C[C@@](O)([C@@H](OC(=O)c4ccccc4)[C@H]21)C3(C)C.O.O.O [DOCETAXEL] |  | 0.005 |  |  |  |  |  |  |  |  |  |  |  |  |  | 5.18 |  |  |  | Activity (MCF7 [25]): 5.61%; Activity (NCI/ADR-RES [26]): 1.58%; Activity (MCF7 [27]): 10.63%; Activity (NCI/ADR-RES [28]): 1.38% |
| C=C(C)[C@@H]1CC[C@]2(C(=O)O)CC[C@]3(C)[C@H](CC[C@@H]4[C@@]5(C)CC[C@H](O)C(C)(C)[C@@H]5CC[C@]43C)[C@@H]12 [BETULINIC ACID] | 1.3 | 22.6 | 1.5 | 1 | 0.9 | 36.2 | 2.5 | 22.1 | 17.3 | 0.9 | 2 | 34.6 | 2.2 | 1.6 | 15.6 | 38.5 | 34.5 | 27.5 | 14 | Activity (MDA-MB-231 [29]): 1.94%; Activity (MDA-MB-231 [30]): Active; Activity (MCF7 [31]): 16.58%; Activity (MDA-MB-231 [32]): 27.58%; Activity (NCI/ADR-RES [33]): 2.64%; Activity (NCI/ADR-RES [34]): 4.6%; Activity (MCF7 [35]): 1.3% |

Reference: ChEMBL document CHEMBL3414486, “Synthesis of heterocycle-modified betulinic acid derivatives as antitumor agents” (Eur J Med Chem, 2015)
